MT1-MMP act inh – blocks activation of human MT1-MMP. GFP/RFP ratio change, % at 20 µM. AID 651647. HT1080 RFP-PRO-GFP cells, GFP/RFP ratio fluorescence, overnight; percent of plate control window, DMSO zero. 0.061% of 360,000 active;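 active = GFP/RFP ratio change of at least 30% with cell ATP level not reduced by more than half and red fluorescence within 50% of control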
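Material: RFP-PRO-GFP reporter HT1080 cells. Dosing: single-point 20 µM compound, 1% DMSO. Controls: DMSO and RFP-L50D-GFP cell wells. Timing: cells overnight before dosing, compound overnight, 37 °C, 5% CO2. Measure: GFP/RFP fluorescence ratio.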
Neddylation inh – blocks human cullin neddylation; P61081+Q13564; TR-FRET cullin neddylation, biochemical; calls only at 25 µM; 0.58% of 360,000 active; in the data active = inhibition above about 36%
Target sequence (P61081 whole entry, looked up): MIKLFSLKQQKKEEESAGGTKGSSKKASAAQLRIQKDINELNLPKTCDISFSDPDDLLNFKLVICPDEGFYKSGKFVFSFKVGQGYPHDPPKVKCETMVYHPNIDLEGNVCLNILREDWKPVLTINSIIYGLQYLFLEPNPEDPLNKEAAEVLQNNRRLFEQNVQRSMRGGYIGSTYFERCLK
Target sequence (Q13564 whole entry, looked up): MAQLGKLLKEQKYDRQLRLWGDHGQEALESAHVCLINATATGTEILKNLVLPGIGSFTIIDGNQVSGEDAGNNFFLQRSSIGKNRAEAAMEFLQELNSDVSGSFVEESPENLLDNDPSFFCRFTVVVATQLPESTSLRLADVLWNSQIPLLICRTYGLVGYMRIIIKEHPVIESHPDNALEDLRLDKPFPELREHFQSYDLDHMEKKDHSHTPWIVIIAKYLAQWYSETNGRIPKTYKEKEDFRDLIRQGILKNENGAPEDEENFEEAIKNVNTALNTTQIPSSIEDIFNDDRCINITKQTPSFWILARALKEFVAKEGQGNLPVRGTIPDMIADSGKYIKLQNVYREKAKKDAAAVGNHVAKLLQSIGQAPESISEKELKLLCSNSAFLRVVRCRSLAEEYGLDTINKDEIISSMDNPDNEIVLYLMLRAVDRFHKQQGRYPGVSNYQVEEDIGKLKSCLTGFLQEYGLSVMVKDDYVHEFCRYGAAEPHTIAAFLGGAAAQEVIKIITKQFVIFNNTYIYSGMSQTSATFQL
Tn6 DDE FP – DD(E)-Tn6 binding inhibition, primary FP screen | Fibrin DD(E) TRITC-Tn6 fluorescence polarization displacement | inhibition, % at 8.3 µM | AID 720509 | 0.21% of 370,000 active;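 active = inhibition above a per-campaign cutoff: mean of compounds within control limits plus 3 SD, cut at about 15% in these data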;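 note: 0% = median of all compound wells on the plate and 100% = blocking peptide control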
SKN-1 inh – C. elegans SKN-1 inhibition | C. elegans VP596 Pgst-4::GFP/RFP ratio, acrylamide-induced, 24 h | inhibition, % at 21.8 µM | 0.49% of 360,000 active;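 active = interference check ratio from 0.5 to 1.5 plus GFP to RFP signal ratio inhibition reaching or exceeding a fixed threshold, cut at about 30% in these data, passing the limit was not always enough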
Tn7 DDE FP – disrupts Tn7 cyclic peptide binding to fibrin D-Dimer-E complex | P02675 | FP displacement of FITC-Tn7 peptide from fibrin DD(E); 0% = median of compound wells per plate | inhibition, % at 8.3 µM | 0.13% of 370,000 active;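 active = inhibition above the mean of compounds falling within the control limits plus 3 SD of them, cut at about 14% in these data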;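 note: 0% = plate median of compound wells and 100% = 10 µM Aha-Tn7 peptide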
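Also added: labelled Tn7 tracer, 0.1 µM; Assay system: human fibrin DD(E) protein; Amount: 2 µM fibrin DD(E); Schedule: 10 min compound pre-incubation, 3 h probe incubation at room temperature; Repeats: one replicate per compound; Read-out basis: percent inhibition; Measured by: fluorescence polarization of the labelled Tn7 tracer.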
proKLK7 act – activates the human kallikrein-7 zymogen. P49862. purified proKLK7, EDANS-DABCYL substrate fluorescence; 100% is mature enzyme control, 0% vehicle. activation, % at 7 µM. 0.9% of 370,000 active. AID 652039;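 active = activation above the mean of all tested compounds plus 3 SD, computed per campaign excluding outliers beyond control limits, cut at about 13% in these data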
An asterisk follows results filed as active; i = inactive; . = not tested or not shown; + = active, no number. Most compounds without a hit are left out; they make up all but 2.2% or so of the library.

SMILES	MT1-MMP act inh	Neddylation inh	Tn6 DDE FP	SKN-1 inh	Tn7 DDE FP	proKLK7 act
Cn1c(=O)n(C)c2cc(/C=C(/C#N)C(=O)NCc3ccco3)ccc21	3	i	-7	97*	1	1
Cc1nn(-c2ccccc2)c(Cl)c1/C=C(/CC(=O)O)c1nc2ccccc2s1	0	i	2	9	6	0
CC1CCCCC12NC(=O)N(CC(=O)Nc1cccc(S(=O)(=O)N3CCCCC3)c1)C2=O (stereo unspecified)	7	i	-3	-19	-8	0
O=C(O)c1cc2ccc3cccc4ccc(c1)c2c34	-3	+	4	-8	5	2
Cc1ccc(NC(=O)c2cccs2)cc1NC(=O)c1ccco1	1	i	-3	44*	-2	-1
COc1cc(/C=C/C(=O)NCCn2c(C)cc3ccccc32)cc(OC)c1OC	8	i	1	1	3	0
CC(=O)c1nc(N2C(=O)CC(Cc3cc(C)cc(C)c3)C2=O)sc1C (stereo unspecified)	-4	i	0	17	-1	0
COC(=O)C1=C(CN2CCSCC2)NC(=O)NC1c1cc(C)ccc1C (stereo unspecified)	1	i	-5	37*	-2	0
COc1ccc2oc(C(=O)OCC(=O)N(C)CC(=O)Nc3ccc(C)cc3)c(C)c2c1	2	+	0	5	3	0
Cc1cccc(C)c1Nc1c(-c2ccc(N3CCOCC3)cc2)nc2cnccn12	0	.	-1	5	-1	-3
CCN(CC)Cc1ccc(NC(=O)c2sc3cc(Cl)ccc3c2Cl)cc1	-2	i	1	51*	-5	0
O=S(=O)(NCCNc1nccc(C(F)(F)F)n1)c1ccccc1	1	i	-6	9	-1	0
Cc1ccccc1NS(=O)(=O)c1ccc2c3c(cccc13)C(=O)N2C	6	i	6	-9	2	3
Fc1cccc(Cl)c1CSc1ccc(-c2cccnc2)nn1	2	i	-7	22	-3	1
Clc1ccc(OCc2nnc(-c3ccccc3Br)o2)c(Cl)c1	-4	i	42*	2	-9	0
COc1ccc(N2CCN(C(=O)COC(=O)c3cnccn3)CC2)cc1	0	i	15	0	8	0
COc1ccc(CCNC(=O)CCC(=O)Nc2ccc3nc(N4CCN(C)CC4)cc(C)c3c2)cc1OC	-5	i	5	4	4	0
COc1ccc(Cl)c(Cn2c(NCc3ccccn3)nc3c2c(=O)n(C)c(=O)n3C)c1	-2	i	3	23	5	0
O=[N+]([O-])c1ccc(OC/C=C2\Oc3ccc([N+](=O)[O-])cc3C2N2CCOCC2)cc1 (stereo unspecified)	-2	i	8	37*	5	0
Cc1c(/C=C(\CC(=O)O)c2nc3ccccc3s2)cc(C#N)n1C	2	+	-2	-10	3	-1
CCOC(=O)c1[nH]c2ccc(OC)cc2c1NC(=O)CN1CCSCC1	-5	.	5	0	-4	10
COc1cccc(-c2cc3nc(C)cc(N4CCN(C(=O)c5ccoc5)CC4)n3n2)c1	2	+	-6	7	1	0
Cn1c(=O)c2cc(S(=O)(=O)Nc3cc(C(=O)O)cc(C(=O)O)c3)ccc2n(C)c1=O	1	i	3	7	9	0
CCCC(=O)NCc1ccc2c(c1)cc(C)n2C	25	i	4	54	0	0
Cc1nc(C(=O)O)cc2c1[nH]c1ccccc12	0	.	-5	3	-2	59*
SMILES	MT1-MMP act inh	Neddylation inh	Tn6 DDE FP	SKN-1 inh	Tn7 DDE FP	proKLK7 act
COc1ccc(NC(=O)c2cc3c(CO)cnc(C)c3oc2=Nc2cccc(F)c2)c(OC)c1	3	i	3	0	7	0
CCCOc1ccc(N2C(=O)CC(SC(=NCC)Nc3cccc(F)c3)C2=O)cc1 (stereo unspecified)	1	i	-8	4	2	0
O=C(c1ccccc1)N1CCN(c2ccc(N3CCOCC3)nn2)CC1	3	+	-1	8	2	5
Cc1cc(NC(=O)COC(=O)CCNS(=O)(=O)c2cccc(C(F)(F)F)c2)no1	5	i	8	1	10	0
CCc1[nH]nc2c1C1(CCN(C(=O)c3ccccc3)CC1)C(C#N)=C(N)O2	0	i	-5	-3	-2	0
CC(O)CC(=O)O (stereo unspecified)	2	i	-3	41*	8	0
CCOC(=O)C1=C(C)NC2=C(C(=O)CCC2)C1c1cccs1 (stereo unspecified)	0	i	7	-4	-3	3
CC(C)OC(=O)CSc1nnc(SCc2cccc3ccccc23)s1	-2	i	5	32*	0	1
C=CCN=c1scc(-c2ccc(F)cc2)n1/N=C/c1ccccn1	1	i	4	29	-1	-1
CC1Cc2ccccc2N1c1ncnc2nc[nH]c12 (stereo unspecified)	-14	+	.	11	.	.
Cc1c(O)ccc2c(CC(=O)N[C@@H](Cc3c[nH]c4ccccc34)C(=O)O)cc(=O)oc12	-3	.	-1	19	-2	-28
Cc1cccc(-n2ncc3c(NCCCN4CCCC4=O)ncnc32)c1	3	+	0	-9	2	1
CCCS(=O)(=O)n1nc(-c2ccc(OC)cc2)cc1N	2	i	3	0	-2	0
COCCOC(=O)C1=C(C)NC(=O)NC1c1cn(-c2ccccc2)nc1-c1cccs1 (stereo unspecified)	3	i	8	2	1	0
Cc1ccc2sc(NC(=O)c3cccc(N4C(=O)CCC4=O)c3)nc2c1C	-2	i	-3	38*	6	1
CSc1cnc2c(=O)n(C)c(=O)[nH]c2n1	9	+	6	-8	-3	-179
NC(=O)c1cc(N)ccc1N1CCCC1	7	i	9	60*	1	1
CCCc1ccc(C2C3=C(CC(C)(C)CC3=O)NC3=C2C(=O)c2ccccc23)cc1 (stereo unspecified)	-37	i	-4	8	-9	0
COc1cccc(CNC(=O)c2ccc(S(=O)(=O)N3CCOCC3)cc2)c1	-1	i	-6	-5	3	1
COc1ccc2oc(C(=O)OCC(=O)Nc3ccc(OC)c(S(N)(=O)=O)c3)c(C)c2c1	1	+	1	11	-1	-5
COc1cc2c(cc1OC)C1(CCCC1)CNC2c1ccc([N+](=O)[O-])cc1 (stereo unspecified)	-3	i	1	-8	1	0
